# Hits are enriched below; roughly 1.4% of the tested compounds scored in any of these assays.
# HTR5A inv ag: counter-screen for OPRM1-OPRD1 inverse agonists: human HTR5A inverse agonism; P47898; HTR5A cell line, luminescence; hit rate 0.083% among 340,000; inhibition, % at 9.3 µM; in the data active = inhibition mostly above about 23%, no sharp cut-off; inactive = mostly below about 18%
# Target sequence (P47898 whole entry, looked up): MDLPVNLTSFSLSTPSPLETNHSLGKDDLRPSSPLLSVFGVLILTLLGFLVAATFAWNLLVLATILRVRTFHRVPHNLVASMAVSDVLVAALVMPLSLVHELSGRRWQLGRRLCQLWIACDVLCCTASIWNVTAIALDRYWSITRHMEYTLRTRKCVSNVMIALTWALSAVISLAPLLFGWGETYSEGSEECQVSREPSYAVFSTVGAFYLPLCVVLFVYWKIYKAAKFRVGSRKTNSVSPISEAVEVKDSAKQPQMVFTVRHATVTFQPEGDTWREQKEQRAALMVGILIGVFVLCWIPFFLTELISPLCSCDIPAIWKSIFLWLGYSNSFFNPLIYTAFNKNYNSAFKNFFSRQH
# OPRM1-OPRD1 ag: OPRM1-OPRD1 heterodimerization agonism; cells, luminescence; activation, % at 9.3 µM; hit rate 0.3% among 340,000; in the data active = activation above about 18%
# HTR5A ag ctr: activates human HTR5A in OPRM1-OPRD1 agonist counter-screen. hit rate 0.61% among 340,000. P47898. HTR5A agonist assay, luminescence, cell-based. AID 504692. activation, % at 9.3 µM; in the data active = activation mostly above about 9.5%, no sharp cut-off; inactive = mostly below about 7.6%
# Hep lipid drop: modulators of hepatic lipid droplet formation. AML12 mouse hepatocytes, oleate lipid droplets, BODIPY imaging. hit rate 0.4% among 240,000. inhibition, % at 6.5 µM;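 active = lipid droplet intensity inhibited by at least 50%, with more than 500 cells counted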
#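 Material – mouse AML12 hepatocyte cell line, fixed after treatment · Compound dosing – one dose, 6.5 µM compound · Times – compound with oleate, overnight · Measured by – Image-based BODIPY and DAPI two-channel analysis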
# MOR-DOR inv ag-1: inverse agonist of human OPRM1-OPRD1 heterodimerization | P35372+P41143 | inhibition, % at 9.3 µM | cell-based MOR-DOR heterodimer luminescence, inverse agonism | hit rate 0.21% among 340,000; in the data active = inhibition above about 22%, passing the limit was not always enough
# OPRM1-D1 inv cf: confirmation of human OPRM1-OPRD1 heterodimerization inverse agonists. shares compounds with MOR-DOR inv ag-1. cells expressing OPRM1/OPRD1 heterodimer, luminescence. inhibition, % at 9.3 µM. hit rate 20% among 580; in the data active = inhibition above about 32%
# HTR5A inv ctr2: HTR5A inverse agonism, opioid heterodimer counter-screen | 580 tested, under 10 active | HTR5A-expressing cells, luminescence | inhibition, % at 9.3 µM | shares compounds with MOR-DOR inv ag-1
# MOR-DOR inv ag-2: opioid heterodimer inverse agonism, HTR5A counter-screen. inhibition, % at 9.3 µM. AID 504912. shares compounds with HTR5A inv ag. U2OS counter-screen cells, complementation luminescence. 190 tested, under 10 active
# HTR5A inv confrm: confirmation of human HTR5A inverse agonists; HTR5A-expressing cells, inverse agonism, luminescence; 190 tested, under 10 active; shares compounds with HTR5A inv ag; inhibition, % at 9.3 µM; AID 504916
# Hits are given with their value; i = inactive; nt = no result shown. Unless noted, the rule behind the calls is not given here.
SMILES,HTR5A inv ag,OPRM1-OPRD1 ag,HTR5A ag ctr,Hep lipid drop,MOR-DOR inv ag-1,MOR-DOR inv ag-2,HTR5A inv confrm,others
Cc1nn(CCC(=O)NNC(=S)NCC(C)C)c(C)c1Br,i,i,i,i,74.7,nt,nt,OPRM1-D1 inv cf=i;HTR5A inv ctr2=i
CC1NC(=S)N(Cc2ccccc2)C1=O (stereo not given),i,i,i,i,33.0,nt,nt,OPRM1-D1 inv cf=i;HTR5A inv ctr2=i
COC(=O)c1cccc(Oc2cccc(C(F)(F)F)c2)n1,i,i,i,i,i,nt,nt,
O=S(=O)(N/N=C\c1ccccc1O)c1ccc(Cl)cc1,i,i,i,i,i,nt,nt,
Cc1ccc(N2CC(C(=O)OCC(=O)c3ccc(C)c([N+](=O)[O-])c3)CC2=O)cc1 (stereo not given),i,i,i,nt,52.0,nt,nt,OPRM1-D1 inv cf=i;HTR5A inv ctr2=i
S=c1[nH]cc(-c2ccc(Cl)cc2)n1Cc1ccccc1,30.8,i,i,i,i,i,i,
Cc1ccc(/C=C/c2nnc(-c3cccs3)o2)cc1,i,i,i,nt,i,nt,nt,
CCn1c(C)nc2cc(C(=O)N/N=C/c3cccc(OC)c3O)ccc21,i,i,i,i,i,nt,nt,
CN1C(=O)C(O)(C2COC(C)(C)CC2=O)c2cc(Br)ccc21 (stereo not given),i,i,i,i,80.8,nt,nt,OPRM1-D1 inv cf=68.9;HTR5A inv ctr2=i
Cc1nc2cc(NC(=O)Nc3ccc(N4CCOCC4)cc3)ccc2n1C,41.6,i,i,i,i,i,i,
Cc1cccc(OCCN2C(=O)c3ccccc3C2=O)c1,i,i,i,i,i,nt,nt,
CSc1ccc(/C=N/n2c(Cc3ccc(Br)cc3)n[nH]c2=S)cc1,32,i,i,i,i,i,i,
COc1ccccc1N(CC(=O)NCc1ccco1)S(C)(=O)=O,i,i,i,i,i,nt,nt,
COc1ccc(/C=C/C(=O)NC(=S)NNC(=O)c2cccs2)cc1,42.1,i,i,i,i,i,i,
Cc1ccc(S(=O)(=O)N(c2ccc(Br)cc2)C2C=CS(=O)(=O)C2)cc1 (stereo not given),i,i,i,i,i,nt,nt,
Cc1cc(C)nc(N/N=C/c2cc(Br)ccc2O)n1,33,i,i,i,i,i,i,
CCOC(=O)CN1C(=O)C(=O)c2cccc(C)c21,i,i,i,i,75.4,nt,nt,OPRM1-D1 inv cf=i;HTR5A inv ctr2=i
CC(C)(C)OC(=O)NCc1ccc(CNC(=O)c2[nH]cnc2C(=O)N[C@@H](Cc2ccccc2)C(=O)OCc2ccccc2)cc1,i,i,i,i,i,nt,nt,
CCOc1ccc(S(=O)(=O)n2ccc(C)n2)cc1,25.8,i,i,i,i,i,i,
CCN(CC)C(=O)CSc1nc2ccccc2c(=O)n1OC(C)C,37.8,i,i,i,i,i,i,
CCOC(=O)/C(C#N)=C/C1=C(N2CCOCC2)C(C)(C)OCC1,i,i,i,i,i,nt,nt,
Clc1ccccc1CSc1cc2c(nn1)-c1ccccc1CC2,i,i,i,nt,i,nt,nt,
Cc1ccc(OCC(=O)NS(=O)(=O)c2ccc(Cl)cc2)cc1,i,i,i,i,i,nt,nt,
COc1ccc(CN(C(=O)c2oc3ccc(F)cc3c2C)C2CCS(=O)(=O)C2)cc1 (stereo not given),i,i,i,i,i,nt,nt,
O=C(NCc1ccc2c(c1)OCO2)c1nc(S(=O)(=O)Cc2ccccc2)ncc1Cl,i,i,i,i,i,nt,nt,
SMILES,HTR5A inv ag,OPRM1-OPRD1 ag,HTR5A ag ctr,Hep lipid drop,MOR-DOR inv ag-1,MOR-DOR inv ag-2,HTR5A inv confrm,others
Cc1ccc(Cl)cc1-n1c(SCC(=O)NCCC2=CCCCC2)nc2n[nH]c(C)c2c1=N,i,i,i,i,i,nt,nt,
O=C(Cc1ccccc1)NNc1ccc2ccccc2c1,i,i,i,i,33.4,nt,nt,OPRM1-D1 inv cf=i;HTR5A inv ctr2=i
COc1cc(/C=C2/SC(=S)N(CC3CCCO3)C2=O)ccc1O (stereo not given),44.4,i,i,i,i,i,i,
CC(=O)Oc1ccc(OC(C)=O)c(SCCCCCN2CCOCC2)c1,i,i,i,nt,29.4,nt,nt,OPRM1-D1 inv cf=i;HTR5A inv ctr2=i
COc1cc(/C=C2\SC(=S)N(NC(=O)c3cccnc3)C2=O)ccc1O,22.1,i,i,i,i,i,i,
CSC1=C(C#N)C(c2ccccc2C)C(C#N)=C(N)N1 (stereo not given),i,i,i,nt,37.7,nt,nt,OPRM1-D1 inv cf=i;HTR5A inv ctr2=i
COC(=O)[C@@H](NCc1ccc(OC)c(B(O)O)c1)C(C)C,i,i,i,nt,i,nt,nt,
Cc1ccc(/C=C/c2nnc(-c3ccc(C)cc3)o2)cc1,41.6,i,i,nt,i,i,i,
N#CCCN=C(NS(=O)(=O)c1ccccc1)c1ccccc1,21.9,i,i,i,i,i,i,
Cc1c(-c2ccccc2)cnc2c(C)cccc12,i,i,i,nt,i,nt,nt,
COc1ccc(C2=NN(CN3C(=O)C(=O)c4ccccc43)C(c3ccc(OC)cc3)C2)cc1 (stereo not given),i,i,i,i,44.2,nt,nt,OPRM1-D1 inv cf=i;HTR5A inv ctr2=i
FC(F)Oc1ccccc1NC(=S)NCCc1ccccc1,45.2,i,i,nt,i,i,i,
Cc1ccc2c(c1C)C(=O)C(=O)N2,i,i,i,nt,i,nt,nt,
CCOC(=O)N1CCC(NCCNC(=O)c2cccc(F)c2)CC1,i,i,i,nt,i,nt,nt,
COc1ccc(C(=O)N/C(=C/c2cccnc2)C(=O)N2CCOCC2)cc1OC,i,i,i,i,i,nt,nt,
N#CC(C#N)=C(N)/C(C#N)=C/c1cc(O)c(O)c(O)c1,30,i,i,nt,i,i,i,
Cn1cnc([N+](=O)[O-])c1S(=O)(=O)Oc1ccc(Cl)cc1,i,i,i,nt,39.5,nt,nt,OPRM1-D1 inv cf=i;HTR5A inv ctr2=i
C/C(=N\Nc1cc(-c2ccccc2)nc(-c2ccccc2)n1)c1ccc(O)c(C)c1,48.8,i,i,i,i,i,i,
CCn1c(=O)c2c(nc(SCC(=O)NC3CCCC3)n2C)n(C)c1=O,i,i,i,i,i,nt,nt,
N#CCSc1nnc(-c2ccc3c(c2)OCO3)o1,24.8,i,i,i,i,i,i,
Cc1ccc(C(=O)COC(=O)CCC(=O)Nc2ccccc2Cl)cc1[N+](=O)[O-],i,i,i,i,45.1,nt,nt,OPRM1-D1 inv cf=i;HTR5A inv ctr2=i
O=C(CN1C(=O)c2cccc3cccc(c23)C1=O)NCCCO,i,i,i,i,i,nt,nt,
O=S(NCc1ccco1)C12CC3CC(CC(C3)C1)C2 (stereo not given),40.4,i,i,i,i,i,i,
COc1ccc(OCC(=O)NNC(=O)c2cc3ccccc3o2)cc1,39.0,i,i,i,i,i,i,
COc1ccccc1N1CCN(C(=O)c2ccc3c(Cl)c4c(nc3c2)CCCC4)CC1,i,i,i,i,i,nt,nt,
